Source: PubChem
CAL PDZ FP-1 = inhibitors of human CAL PDZ peptide binding; Q9HD26; purified CAL PDZ, TMR-peptide fluorescence polarization, 1 h; inhibition, % at 24.9 µM; 300,000 tested, 0.92% active; AID 602252;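 active = mean inhibition of at least 30% with at least half of replicates also reaching 30%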
DYRK1A inh = inhibitors of rat Dyrk1A kinase; ADP-Glo luminescence, NFATc1 peptide; inhibition, % at 12.5 µM; 310,000 tested, 0.43% active; AID 504441; in the data active = inhibition above about 50%
dFosB act-1 = mouse delta FosB homodimer activation. P13346. purified delta FosB, TAMRA-CDK5 oligo fluorescence polarization; percent of positive-control signal above neutral wells. activation, % at 25 µM. 340,000 tested, 0.99% active. AID 493131;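 active = mean activation above about 17%, with every replicate also reaching it, limit read from the data, passing the limit was not always enough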
CDK5 p35 inh = CDK5/p35 (human) kinase inhibition; Q00535+Q15078; Recombinant CDK5/p35, ADP-Glo luminescence, 60 min; inhibition, % at 10 µM; 330,000 tested, 0.01% active;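 active = highest replicate inhibition of at least 50% and at least 75% of replicates reaching 50%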
Rtt109 Vps75 = C. albicans Rtt109 histone acetyltransferase inhibition; inhibition, % at 34.9 µM; purified Rtt109/Vps75, ThioGlo CoA-SH fluorescence, 4 h; Q5AAJ8; AID 540336; 330,000 tested, 0.16% active;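 active = inhibition of at least 50% in every replicate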
Target sequence (Q5AAJ8 whole entry, looked up): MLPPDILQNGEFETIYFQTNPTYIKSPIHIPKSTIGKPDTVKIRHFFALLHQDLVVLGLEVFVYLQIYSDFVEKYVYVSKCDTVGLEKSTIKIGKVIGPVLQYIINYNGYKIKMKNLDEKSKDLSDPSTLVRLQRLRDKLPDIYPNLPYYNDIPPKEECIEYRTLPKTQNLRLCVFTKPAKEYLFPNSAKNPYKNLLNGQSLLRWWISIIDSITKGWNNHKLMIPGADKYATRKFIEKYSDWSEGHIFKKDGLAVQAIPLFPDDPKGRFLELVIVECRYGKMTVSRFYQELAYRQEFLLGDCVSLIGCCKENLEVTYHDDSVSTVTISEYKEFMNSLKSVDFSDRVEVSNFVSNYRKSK
CAL PDZ FP-2 = blocks peptide binding to human CAL PDZ domain; purified CAL PDZ, TMR-peptide fluorescence polarization, 1 h; inhibition, % at 20 µM; 330,000 tested, 0.02% active; AID 504414;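 active = highest replicate inhibition of at least 40%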
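Material – purified CerCALP PDZ construct · Detection – FP readout, S and P plane fluorescence · Measure – percent inhibition from loss of millipolarization · Controls – unlabelled peptide for full inhibition, DMSO wells as neutral · Probe or stimulus – TMR-labelled reporter peptide T*-PRC34 bound in PDZ groove · Times – 1 h at RT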
dFosB act-2 = activators of mouse delta FosB homodimer DNA binding | shares compounds with dFosB act-1 | purified delta FosB, TAMRA-CDK5 oligo fluorescence polarization; normalised: neutral wells 0, positive control 100 | activation, % at 24.9 µM | 2,400 tested, under 10 active | AID 588690;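 active = highest replicate activation at or above 34% and every replicate reaching that threshold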;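 also: higher polarization means more probe DNA bound by delta FosB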
Of the large screens only hits and unclear results are named; the others gave an inactive call (follow-up assays come after a bar, where shown). Compounds with a hit are over-represented: about 2.2% of the library has one in this group of screens.

Nc1ccccc1SC1CC(=O)N(c2ccc(Cl)c(Cl)c2)C1=O (stereo not given)	dFosB act-1 27 | dFosB act-2 inactive
Nc1ccc2nc(-c3cccnc3)[nH]c2c1	none
CN(C)CCCn1c(=S)[nH]c2ccccc2c1=O	none
CCCCn1c(SCC(=O)NCc2ccco2)nc2ccccc2c1=O	dFosB act-1 18 | dFosB act-2 inactive
Cc1ccc(S(=O)(=O)N2CCC(C(=O)N[C@@H](C)C(=O)NC3CCCCC3)CC2)cc1	dFosB act-1 39 | dFosB act-2 inactive
CCCCC(=O)NNC(=S)NCc1ccccc1	none (no result: CAL PDZ FP-1)
CCOC(=O)c1cnc(SCc2nc(N)nc(Nc3ccccc3)n2)nc1N	dFosB act-1 35 | dFosB act-2 inactive
CCOc1ccc(CC(=O)NCC(=O)NCc2cc(=O)n(C)c(=O)n2C)cc1	none (no result: DYRK1A inh, CDK5 p35 inh)
NC(=O)C1CCN(C(=O)C(=O)c2cn(CC(=O)N3CCCCCC3)c3ccccc23)CC1	none
O=C(CSc1nc2ccccc2c(=O)n1Cc1ccc(Cl)cc1)NCc1cccs1	dFosB act-1 27 | dFosB act-2 inactive
COc1ccc2c(c1)CCC1C2CCC2(C)C(O)C(=O)CC12 (stereo not given)	none (no result: CAL PDZ FP-1, DYRK1A inh)
CCOC(=O)Cn1c2ccccc2c2nc(C)sc21	none (no result: DYRK1A inh)
O=C1Cc2ccccc2Sc2cc(OCCCN3CCCCC3)ccc21	none
C/C(N)=C(/C#N)C(=O)CSc1nc2ccccc2c(=O)n1Cc1ccc(C)cc1	dFosB act-1 21 | dFosB act-2 inactive
Cc1ccc(S(=O)(=O)N2CCC(C(=O)N[C@H](C(=O)NCc3ccco3)C(C)C)CC2)cc1	dFosB act-1 18 (no result: Rtt109 Vps75) | dFosB act-2 inactive
NC1=NC[C@@H](Cc2ccc(O)cc2)N1CCc1cc(C(F)(F)F)cc(C(F)(F)F)c1	dFosB act-1 22 (no result: DYRK1A inh) | dFosB act-2 inactive
O=C(CCN1C(=O)c2cccc3cccc(c23)C1=O)Nc1ccccc1	dFosB act-1 27 | dFosB act-2 inactive
CN(CCOc1ccccc1)CC(=O)Nc1ccc(Cl)cc1[N+](=O)[O-]	none (no result: DYRK1A inh)
CCN1CCN(c2nc(N)c([N+](=O)[O-])c(Nc3cccc(C)c3)n2)CC1	none
CC(=O)Nc1ccc(NC(=O)CCCCCN2C(=O)c3ccccc3C2=O)cc1	dFosB act-1 25 | dFosB act-2 inactive
O=C(CCC(=O)Nc1ccc(F)cc1)N/N=C/c1ccc(O)cc1O	none
COc1ccc(Cl)cc1NC(=O)CSc1nc(NS(=O)(=O)c2ccc(C)cc2)cc(=O)[nH]1	dFosB act-1 28 (no result: CAL PDZ FP-1) | dFosB act-2 inactive
CN1CCN(c2nc(Nc3ccc(F)cc3)nc(Nc3ccc(F)cc3)n2)CC1	dFosB act-1 40 | dFosB act-2 inactive
COC(=O)C1(C(F)(F)F)C2C=CC(C2)N1S(=O)(=O)c1ccc(C)cc1 (stereo not given)	none (no result: CAL PDZ FP-1)
Cc1ccn2c(=O)nc(SCC(=O)NC3CCCC3)nc2c1	none
Cn1ncc(Br)c1N1C(=O)CCC1=O	none (no result: DYRK1A inh)
COc1ccc(S(=O)(=O)N2CCC(C(=O)N[C@@H](C)C(=O)NC3CCCC3)CC2)cc1	dFosB act-1 20 | dFosB act-2 inactive
Cc1ccc(C)c(N(C)C(=O)CCS(=O)(=O)c2cccc3nonc23)c1	none
CCc1ccc(NC(=O)CCCNC(=O)Cn2cnc3sc(C)c(C)c3c2=O)cc1	dFosB act-1 32 (no result: CAL PDZ FP-1) | dFosB act-2 inactive
COc1ccccc1N1C(=O)c2ccccc2NC1c1ccncc1 (stereo not given)	none
COCCNC(=O)c1cc2c(=O)n(C)c3ccccc3c2n1C	none
CCN(CC)c1nc(NN)nc(Nc2ccc(C)c(Cl)c2)n1	dFosB act-1 42 | dFosB act-2 inconclusive
O=C(Nc1ccc(Cl)cc1)Nc1nc(-c2sccc2Br)cs1	dFosB act-1 27 | dFosB act-2 inactive
